Reference: ChEMBL document CHEMBL1121590, “Synthesis and enzymatic and inotropic activity of some new 8-substituted and 6,8-disubstituted derivatives of adenosine cyclic 3',5'-monophosphate” (J Med Chem, 1980)
Calls of active or inactive are those of the source. The calls are words filed in the database; no cut-off is given here.

Key:
Canis familiaris [1] = experiment: Change in heart rate (beats/min) in anesthetized dog; format: functional, Canis lupus familiaris
Summary of the method: (§1)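 Adult mongrel dogs of either sex, induced with sodium methohexital and maintained on methoxyflurane, breathing spontaneously at 37 ± 1 °C. The right atrium was electrically paced, and the pacer was switched off periodically to obtain spontaneous rate. Dose was 3.1 mg/kg iv via the femoral vein. Catheter-tip transducers recorded aortic and LV pressure; LV dP/dt max indexed contractility. BP and rate were taken at the time of maximal % change in dP/dt max. 1–4 dogs were used per compound.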

Canis familiaris [2] = experiment: Evaluated for dP/dt max in anesthetized dogs; format: functional, Canis lupus familiaris; summary of the method: as §1
Phosphodiesterase 4 = Phosphodiesterase 4 (Homo sapiens, UniProt P27815+Q08499+Q07343+Q08493); conditions: Oryctolagus cuniculus; Kidney
Canis familiaris [3] = experiment: Inotropic change in blood pressure (systolic/diastolic mmHg) in anesthetized dog; -8/-25; format: functional, organism-based; conditions: Canis lupus familiaris; Artery; summary of the method: as §1
Canis familiaris [4] = experiment: Inotropic change in blood pressure (systolic/diastolic mmHg) in anesthetized dog; -6/-22; format: functional, organism-based; conditions: Canis lupus familiaris; Artery; summary of the method: as §1
[5] = Inhibition of cAMP phosphodiesterase preparation from rabbit lung at a substrate concentration of 0.14 uM
Canis familiaris [6] = experiment: Inotropic change in blood pressure (systolic/diastolic mmHg) in anesthetized dog; 6/-19; format: functional, organism-based; conditions: Canis lupus familiaris; Artery; summary of the method: as §1
Canis familiaris [7] = experiment: Inotropic change in blood pressure (systolic/diastolic mmHg) in anesthetized dog; 2/-5; format: functional, organism-based; conditions: Canis lupus familiaris; Artery; summary of the method: as §1
Canis familiaris [8] = experiment: Inotropic change in blood pressure (systolic/diastolic mmHg) in anesthetized dog; 0/-6; format: functional, Canis lupus familiaris, Artery; summary of the method: as §1
Canis familiaris [9] = experiment: Inotropic change in blood pressure (systolic/diastolic mmHg) in anesthetized dog; -4/-9; format: functional, organism-based; conditions: Canis lupus familiaris; Artery; summary of the method: as §1

| Hydrolysis (Phosphodiesterase 4) | I50 [5] | Structure (SMILES) | Change (Canis familiaris [1]) | Change (Canis familiaris [2]) | also measured |
| --- | --- | --- | --- | --- | --- |
| < 0.05 | – | CN(C)c1ncnc2c1nc(SCc1ccccc1)n2[C@@H]1O[C@@H]2COP(=O)(O)O[C@H]2[C@H]1O | 15 beats/min | 61% | Change (Canis familiaris [3]): inactive |
| < 0.05 | 2.5 µM | CCNc1ncnc2c1nc(SCc1ccccc1)n2[C@@H]1O[C@@H]2COP(=O)(O)O[C@H]2[C@H]1O | 10 beats/min | 80% | Change (Canis familiaris [4]): inactive |
| < 0.05 | 3.6 µM | CCCNc1ncnc2c1nc(SCc1ccccc1)n2[C@@H]1O[C@@H]2COP(=O)(O)O[C@H]2[C@H]1O | 24 beats/min | 127% | Change (Canis familiaris [6]): inactive |
| < 0.05 | 20 µM | CCCCNc1ncnc2c1nc(SCc1ccccc1)n2[C@@H]1O[C@@H]2COP(=O)(O)O[C@H]2[C@H]1O | 0 beats/min | 84% | Change (Canis familiaris [7]): inactive |
| < 0.05 | 120 µM | CNc1ncnc2c1nc(SCc1ccccc1)n2[C@@H]1O[C@@H]2COP(=O)(O)O[C@H]2[C@H]1O | 0 beats/min | 71% | Change (Canis familiaris [8]): 0% |
| < 0.05 | 16 µM | CCCCCNc1ncnc2c1nc(SCc1ccccc1)n2[C@@H]1O[C@@H]2COP(=O)(O)O[C@H]2[C@H]1O | – | – | – |
| < 0.05 | 15 µM | CCCCCSc1nc2c(N)ncnc2n1[C@@H]1O[C@@H]2COP(=O)(O)O[C@H]2[C@H]1O | – | – | – |
| 0.1 | 80 µM | CCN(CC)c1nc2c(Cl)ncnc2n1[C@@H]1O[C@@H]2COP(=O)(O)O[C@H]2[C@H]1O | – | – | – |
| < 0.05 | 20 µM | Nc1ncnc2c1nc(SCCO)n2[C@@H]1O[C@@H]2COP(=O)(O)O[C@H]2[C@H]1O | – | – | – |
| < 0.05 | 4.6 µM | O=P1(O)OC[C@H]2O[C@@H](n3c(SCc4ccccc4)nc4c(SCc5ccccc5)ncnc43)[C@H](O)[C@@H]2O1 | – | – | – |
| 0.8 | 83 µM | Nc1ncnc2c1nc(N)n2[C@@H]1O[C@@H]2COP(=O)(O)O[C@H]2[C@H]1O | – | – | – |
| < 0.05 | 59 µM | Nc1ncnc2c1nc(Cl)n2[C@@H]1O[C@@H]2COP(=O)(O)O[C@H]2[C@H]1O [TOCLADESINE] | – | – | – |
| < 0.05 | 3.6 µM | CCN(CC)c1ncnc2c1nc(SCc1ccccc1)n2[C@@H]1O[C@@H]2COP(=O)(O)O[C@H]2[C@H]1O | 5 beats/min | 45% | Change (Canis familiaris [9]): inactive |
| < 0.05 | 150 µM | Nc1ncnc2c1nc(O)n2[C@@H]1O[C@@H]2COP(=O)(O)O[C@H]2[C@H]1O | – | – | – |
| < 0.05 | 29 µM | C=CCSc1nc2c(N)ncnc2n1[C@@H]1O[C@@H]2COP(=O)(O)O[C@H]2[C@H]1O | – | – | – |
| < 0.05 | 4.8 µM | O=P1(O)OC[C@H]2O[C@@H](n3c(SCc4ccccc4)nc4c(N5CCCCC5)ncnc43)[C@H](O)[C@@H]2O1 | – | – | – |
